Consider six molecules from ChEMBL document CHEMBL1122190, “Mammary tumor inhibiting effect of 3,3'-diacetoxy-alpha, beta-dialkylstilbenes and of related stilbene oxides” (1982).

Test [1] concerns the target T1, Estrogen receptor (Mus musculus) (UniProt O08537+P19785). To be noted: Uterus.
Test [2] has as its target T1, Estrogen receptor (Mus musculus). In words: Percent inhibition of estrone-stimulated uterine growth in immature mouse at 100 ug dose. The class given is functional. The essentials:
(§1)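 Dorfman uterine weight test in immature female NMRI mice, ten per group, 20 days old and 10-12 g at start. Compounds were given in olive oil sc once daily for 3 days. Mice were killed 24 h after the last injection, and uteri were removed, dried at 100 °C for 24 h and weighed.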

Test [3] shares this target. In words: Antiuterotrophic activity in mice at 100 ug dose. Type of test: functional. A digest of the protocol: as §1
Test [4] relates to Estrogen receptor (Bos taurus). In words: In vitro relative binding affinity for Estrogen receptor compared to [3H]estradiol.
The target of test [5] is T1, Estrogen receptor (Mus musculus). In words: Percent inhibition of estrone-stimulated uterine growth in immature mouse at 5 ug dose. The class given is functional. A digest of the protocol:
as §1

For test [6] the target is unchanged. In words: Percent inhibition of estrone-stimulated uterine growth in immature mouse at 250 ug dose. The class given is functional. A digest of the protocol:
as §1

Test [7] has the same target. In words: Uterotrophic activity in mice at 10 ug dose. Type of test: functional, tissue-based. As to conditions: Uterus. The essentials:
as §1

Test [8] has the same target. In words: Uterotrophic activity in mice at 100 ug dose. As to conditions: Uterus. The class given is functional, tissue-based. A digest of the protocol:
as §1

Test [9] has the same target. In words: Percent inhibition of estrone-stimulated uterine growth in immature mouse at 25 ug dose. The class given is functional. The essentials: as §1
Test [10] concerns Mus musculus. In words: Effect on estrogen and progesterone receptors positive hormone-dependent postmenopausal human mammary carcinoma tumor growth in nude mice at 2.4 mg/kg/day. Type of test: functional. A digest of the protocol: (§2)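 Nude mice carried serially transplanted hormone-dependent human mammary carcinoma. Compounds in olive oil were given sc 6 times a week for 4-5 weeks. Two tumor diameters were measured weekly, and size at treatment start was set as 1. Tumor size was averaged after 5 weeks of therapy.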

For test [11], the target named is T1, Estrogen receptor (Mus musculus). In words: Antiuterotrophic activity in mice at 25 ug dose. Type of test: functional. A digest of the protocol: as §1
The target is the same in test [12]. In words: Antiuterotrophic activity in mice at 250 ug dose. Type of test: functional. The essentials:
as §1

For test [13] the target is unchanged. In words: Uterotrophic activity in mice at 500 ug dose. The class given is functional, tissue-based. To be noted: Uterus. A digest of the protocol: (§3)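 Dorfman uterine weight test in immature female NMRI mice (20 days old at start, 10-12 g; ten per group). Compound given sc daily in olive oil for 3 days. Animals killed 24 h after last injection; uteri removed, dried at 100 °C for 24 h and weighed.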

For test [14] the target is unchanged. In words: Antiuterotrophic activity in mice at 5 ug dose. The class given is functional. A digest of the protocol: as §1
The test system of test [15] is Rattus norvegicus. In words: Percent partial remission of DMBA-induced hormone-dependent mammary carcinoma in rats at 0.5 mg/kg/day. Type of test: functional. The essentials:
(§4)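 Female Sprague-Dawley rats received a single 20 mg DMBA dose by gastric intubation at 50 days of age. About 4 weeks later, rats bearing at least one tumor >140 mm² were grouped in tens. Compounds in olive oil were given sc 6 times a week for 28 days. Tumor area (length × width) was measured twice weekly.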

The subject of test [16] is Rattus norvegicus. In words: Percent unchanged DMBA-induced hormone-dependent mammary carcinoma in rats at 0.5 mg/kg/day. Type of test: functional. A digest of the protocol: as §4
Test [17] deals with Rattus norvegicus. In words: Effect on DMBA-induced hormone-dependent mammary carcinoma tumor growth in rats at 1.0 mg/kg/day. The class given is functional. The essentials:
as §4

In test [18] the test system is Rattus norvegicus. In words: Effect on DMBA-induced hormone-dependent mammary carcinoma tumor number in rats at 4.0 mg/kg/day. Type of test: functional. A digest of the protocol:
as §4

The subject of test [19] is Rattus norvegicus. In words: Percent remission of DMBA-induced hormone-dependent mammary carcinoma in rats at 1.0 mg/kg/day. The class given is functional. A digest of the protocol: as §4
Test [20] relates to Rattus norvegicus. In words: Effect on DMBA-induced hormone-dependent mammary carcinoma tumor number in rats at 1.0 mg/kg/day. The class given is functional. A digest of the protocol: as §4
Test [21] deals with Mus musculus. In words: Effect on estrogen and progesterone receptors positive hormone-dependent postmenopausal human mammary carcinoma tumor growth in nude mice at 1.0 mg/kg/day dose. Type of test: functional. A digest of the protocol: as §2
Test [22] has as its system Rattus norvegicus. In words: Percent partial remission of DMBA-induced hormone-dependent mammary carcinoma in rats at 4.0 mg/kg/day. The class given is functional. The essentials: as §4
The test system of test [23] is Rattus norvegicus. In words: Percent progression of DMBA-induced hormone-dependent mammary carcinoma in rats at 1.0 mg/kg/day. Type of test: functional. A digest of the protocol: as §4
The target of test [24] is T1, Estrogen receptor (Mus musculus). In words: Percent inhibition of estrone-stimulated uterine growth in immature mouse at 50 ug dose. The class given is functional. A digest of the protocol:
as §1

In test [25] the test system is Mus musculus. In words: Effect on estrogen and progesterone receptors positive hormone-dependent postmenopausal human mammary carcinoma tumor growth in nude mice at 2.0 mg/kg/day. Type of test: functional. The essentials: as §2
Test [26] has as its system Rattus norvegicus. In words: Percent unchanged DMBA-induced hormone-dependent mammary carcinoma in rats at 1.0 mg/kg/day. Type of test: functional. The essentials: as §4
Test [27] relates to Rattus norvegicus. In words: Effect on DMBA-induced hormone-dependent mammary carcinoma tumor growth in rats at 0.5 mg/kg/day. The class given is functional. The essentials:
as §4

For test [28], the system named is Rattus norvegicus. In words: Percent unchanged DMBA-induced hormone-dependent mammary carcinoma in rats at 4.0 mg/kg/day. Type of test: functional. The essentials: as §4
Test [29] relates to Rattus norvegicus. In words: Effect on DMBA-induced hormone-dependent mammary carcinoma tumor number in rats at 0.5 mg/kg/day. Type of test: functional. The essentials: as §4
Test [30] deals with T1, Estrogen receptor (Mus musculus). In words: Uterotrophic activity in mice at 80 ug dose. The class given is functional, tissue-based. As to conditions: Uterus. The essentials: as §3
Test [31] deals with Rattus norvegicus. In words: Effect on DMBA-induced hormone-dependent mammary carcinoma tumor growth in rats at 4.0 mg/kg/day. Type of test: functional. The essentials: as §4
Test [32] has as its system Rattus norvegicus. In words: Percent progression of DMBA-induced hormone-dependent mammary carcinoma in rats at 4.0 mg/kg/day. The class given is functional. A digest of the protocol: as §4
Test [33] relates to Rattus norvegicus. In words: Effect on DMBA-induced hormone-dependent mammary carcinoma tumor growth in rats at 0.5 mg/kg/day (initial tumor number). Type of test: functional. A digest of the protocol: as §4
In test [34] the target is T1, Estrogen receptor (Mus musculus). In words: Antiuterotrophic activity in mice at 50 ug dose. The class given is functional. The essentials: as §1
The target is the same in test [35]. In words: Uterotrophic activity in mice at 800 ug dose. Type of test: functional, tissue-based. As to conditions: Uterus. The essentials:
as §3

In test [36] the test system is Rattus norvegicus. In words: Percent progression of DMBA-induced hormone-dependent mammary carcinoma in rats at 0.5 mg/kg/day (Percent of tumors with progression). Type of test: functional. The essentials: as §4
In test [37] the test system is Rattus norvegicus. In words: Percent remission of DMBA-induced hormone-dependent mammary carcinoma in rats at 0.5 mg/kg/day. Type of test: functional. A digest of the protocol: as §4
In test [38] the test system is Rattus norvegicus. In words: Effect on DMBA-induced hormone-dependent mammary carcinoma tumor growth in rats at 4.0 mg/kg/day (initial tumor number). The class given is functional. The essentials: as §4
Test [39] deals with Rattus norvegicus. In words: Percent partial remission of DMBA-induced hormone-dependent mammary carcinoma in rats at 1.0 mg/kg/day. Type of test: functional. The essentials:
as §4

Test [40] concerns Rattus norvegicus. In words: Effect on DMBA-induced hormone-dependent mammary carcinoma tumor growth in rats at 1.0 mg/kg/day (initial tumor number). The class given is functional. A digest of the protocol:
as §4

For test [41], the system named is Rattus norvegicus. In words: Percent remission of DMBA-induced hormone-dependent mammary carcinoma in rats at 4.0 mg/kg/day. The class given is functional. The essentials:
as §4

The target of test [42] is T1, Estrogen receptor (Mus musculus). In words: Uterotrophic activity in mice at 8 ug dose. The class given is functional, tissue-based. To be noted: Uterus. A digest of the protocol: as §3
Test [43] has as its system Mus musculus. In words: Effect on estrogen and progesterone receptors positive hormone-dependent postmenopausal human mammary carcinoma tumor growth in nude mice at 3.0 mg/kg/day. The class given is functional. A digest of the protocol:
as §2

The subject of test [44] is Mus musculus. In words: Effect on estrogen and progesterone receptors positive hormone-dependent postmenopausal human mammary carcinoma tumor growth in nude mice at 2.8 mg/kg/day. The class given is functional. The essentials: as §2
Test [45] has as its target T1, Estrogen receptor (Mus musculus). In words: Uterotrophic activity in mice at 50 ug dose. The class given is functional, tissue-based. As to conditions: Uterus. A digest of the protocol: as §3
Test [46] has as its system Mus musculus. In words: Effect on estrogen and progesterone receptors positive hormone-dependent postmenopausal human mammary carcinoma tumor growth in nude mice at 2.6 mg/kg/day. Type of test: functional. The essentials:
as §2

For test [47], the target named is T1, Estrogen receptor (Mus musculus). In words: Uterotrophic activity in mice at 1 ug dose. Type of test: functional, tissue-based. As to conditions: Uterus. The essentials: as §1

Usually inhibition stands for the change of the read-out against control, counted positive when it falls.

T1 sequence (O08537 whole entry, looked up): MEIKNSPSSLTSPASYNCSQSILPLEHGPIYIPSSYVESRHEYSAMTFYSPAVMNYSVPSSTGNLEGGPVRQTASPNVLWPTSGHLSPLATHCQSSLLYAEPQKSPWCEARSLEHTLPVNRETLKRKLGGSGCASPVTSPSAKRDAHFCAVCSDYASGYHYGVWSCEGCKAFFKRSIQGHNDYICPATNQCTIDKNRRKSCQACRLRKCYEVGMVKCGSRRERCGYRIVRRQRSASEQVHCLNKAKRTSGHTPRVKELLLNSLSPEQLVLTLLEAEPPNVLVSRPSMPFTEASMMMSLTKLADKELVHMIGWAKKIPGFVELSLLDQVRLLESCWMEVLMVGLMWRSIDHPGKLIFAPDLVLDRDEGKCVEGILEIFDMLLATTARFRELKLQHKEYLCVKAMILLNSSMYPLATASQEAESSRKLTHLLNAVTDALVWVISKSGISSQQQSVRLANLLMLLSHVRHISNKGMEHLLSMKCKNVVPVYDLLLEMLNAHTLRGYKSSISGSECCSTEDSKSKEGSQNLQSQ
T1 sequence (P19785 whole entry, looked up): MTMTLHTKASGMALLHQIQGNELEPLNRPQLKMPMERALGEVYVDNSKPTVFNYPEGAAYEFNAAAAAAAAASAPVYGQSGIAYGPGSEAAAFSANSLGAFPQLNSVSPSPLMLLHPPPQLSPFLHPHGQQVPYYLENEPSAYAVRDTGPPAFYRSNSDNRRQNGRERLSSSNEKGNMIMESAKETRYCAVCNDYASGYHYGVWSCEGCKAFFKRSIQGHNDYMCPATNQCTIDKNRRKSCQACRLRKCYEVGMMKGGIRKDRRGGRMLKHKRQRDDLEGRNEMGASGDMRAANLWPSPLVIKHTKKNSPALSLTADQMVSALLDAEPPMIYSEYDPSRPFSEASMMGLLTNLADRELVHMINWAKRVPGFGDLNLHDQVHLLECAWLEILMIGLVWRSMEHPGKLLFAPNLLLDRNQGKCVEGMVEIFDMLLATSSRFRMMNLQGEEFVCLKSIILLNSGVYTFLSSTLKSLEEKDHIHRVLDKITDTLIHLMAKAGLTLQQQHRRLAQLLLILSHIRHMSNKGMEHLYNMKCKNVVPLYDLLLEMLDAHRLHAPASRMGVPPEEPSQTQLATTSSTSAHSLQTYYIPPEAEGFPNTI

As for `C[C@]12CC[C@@H]3c4ccc(O)cc4CC[C@H]3[C@@H]1CCC2=O`, the Effect in test [1] was 40.7.

For the molecule `CC(=O)Oc1cccc(C2(C)OC2(C)c2cccc(OC(C)=O)c2)c1` (stereo not drawn), the inhibition in test [2] was 33.4%; in test [5], 17.4%; in [6], 31.7%; in test [9], 23%. Also, the Effect was 32.6 in test [3]; 17 in [7]; 15 in test [8]; 36.1 in test [11]; 33.1 in test [12]; 20.6 in test [13]. The same molecule had an Effect in [14] of 37.9. For the same molecule, in [4], the RBA worked out at 0.8%. The molecule also came in with a Tumor size in [10] of 2.72.

As to `CCC1(c2cccc(O)c2)OC1(CC)c1cccc(O)c1` (stereo not drawn), the figures for the inhibition in test [2], in test [5] and in test [24] were 2.7%, 52.5% and 34.3%, respectively. Also, the Tumors in [15] amounted to 13%; in test [16] it was 5%; in [19], 76%; in test [22], 12%; in test [23], 10%; in test [26], 0%. Also, the Tumors came out at 12% in test [28]; 15% in test [32]; 13% in test [36]; 69% in test [37]; 13% in test [39]; 61% in test [41]. The Change was -52% in [17], 18% in [27] and -16% in [31]. For the same molecule, the Effect is 42.2 in test [3]; 33 in test [30]; 33 in test [34]; 43.6 in test [35]; 29.4 in test [42]; 27.6 in test [14]. Further, the No. of tumors in test [18] was 4; in test [20], 10; in test [29], 18; in test [33] it was 27; in test [38] it was 29; in test [40] it was 31. This molecule also came in with an RBA in [4] of 5.4%. Moreover, the Tumor size in test [21] is 2.9; in [25] it was 1.85.

As for `CCCC/C(=C(/CCCC)c1cccc(OC(C)=O)c1)c1cccc(OC(C)=O)c1`, in test [4], the RBA worked out at 0.6%. Besides, the Tumor size in [43] was found to be 4.1.

`CCC/C(=C(/CCC)c1cccc(OC(C)=O)c1)c1cccc(OC(C)=O)c1` gave an RBA in [4] of 1.3%. Moreover, the Tumor size in test [44] is 2.32.

For the molecule `CC/C(=C(/CC)c1cccc(OC(C)=O)c1)c1cccc(OC(C)=O)c1`, the RBA in [4] was determined as 2.2%. Moreover, the Effect in test [7] turned out to be 24.3; in [45], 27.4; in test [8], 32.7; in [47] it was 15.9; in [13] it was 42. This molecule returned a Tumor size in [46] of 2.3.
